In data set [1] the target is T1, Phosphodiesterase 4 (Homo sapiens, UniProt P27815+Q08499+Q07343+Q08493). The data set is described as follows: Inhibition of PDE4 in human U937 cells assessed as accumulation of [3H]adenosine by scintillation counting. The data set is classed as cell-based. The following applies: u-937.
Data set [2] has as its target Phosphodiesterase 3 (Homo sapiens, UniProt Q14432+Q13370). Kind of data set: Inhibition of human recombinant PDE3 catalytic domain expressed in baculovirus-infected insect Sf9 cells by modified two-step method. The gist of the method:
(§1)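 Human recombinant enzymes from a baculoviral expression system, tested in a modified two-step PDE assay as part of a PDE1–11 isozyme panel. IC50 values were calculated from the means of three experiments.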

The target in data set [3] is High affinity 3',5'-cyclic-AMP phosphodiesterase 7A (Homo sapiens, UniProt Q13946). Kind of data set: Inhibition of human recombinant PDE7A1 expressed in baculovirus-infected insect Sf9 cells by modified two-step method. The gist of the method: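 PDE7A1 was a human recombinant enzyme from a baculoviral expression system, tested in a modified two-step assay. Its substrate concentration was reduced compared with the other panel isozymes. IC50 values were calculated from the means of three experiments.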
High affinity 3',5'-cyclic-AMP phosphodiesterase 7A, sequence (Q13946 whole entry): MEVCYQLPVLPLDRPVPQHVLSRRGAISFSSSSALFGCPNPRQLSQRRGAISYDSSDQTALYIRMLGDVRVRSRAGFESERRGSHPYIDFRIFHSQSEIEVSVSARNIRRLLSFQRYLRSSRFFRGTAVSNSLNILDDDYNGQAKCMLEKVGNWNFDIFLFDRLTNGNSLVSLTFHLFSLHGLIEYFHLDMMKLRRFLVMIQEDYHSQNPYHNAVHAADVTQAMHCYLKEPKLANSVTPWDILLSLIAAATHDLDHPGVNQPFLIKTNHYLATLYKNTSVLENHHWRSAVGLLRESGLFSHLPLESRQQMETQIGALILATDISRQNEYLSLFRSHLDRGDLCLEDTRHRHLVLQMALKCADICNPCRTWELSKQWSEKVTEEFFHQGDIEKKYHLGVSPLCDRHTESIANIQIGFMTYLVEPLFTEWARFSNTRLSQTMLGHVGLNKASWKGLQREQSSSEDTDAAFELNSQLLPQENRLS

In data set [4] the test system is PBMC. The data set is described as follows: Antiinflammatory activity in human PBMC assessed as inhibition of LPS-induced TNFalpha release in after 24 hrs by FACS Array analysis. Format: functional, cell-based.
Data set [5] relates to PBMC. Kind of data set: Antiinflammatory activity in human PBMC assessed as inhibition of phytohemagglutininin-induced IL2 release after 24 hrs by FACS Array analysis. Format: functional, cell-based.
In data set [6] the test system is PBMC. Kind of data set: Antiinflammatory activity in human PBMC assessed as inhibition of phytohemagglutininin-induced IFN-gamma release after 24 hrs by FACSArray analysis. Format: functional, cell-based.
Data set [7] concerns PBMC. Kind of data set: Antiinflammatory activity in human PBMC assessed as inhibition of phytohemagglutininin-induced IL5 release after 48 hrs by FACS Array analysis. The data set is classed as functional, cell-based.
The test system of data set [8] is PBMC. The data set is described as follows: Antiinflammatory activity in human PBMC assessed as inhibition of phytohemagglutininin-induced IL10 release after 48 hrs by FACS Array analysis. Format: functional, cell-based.
In data set [9] the test system is Mus musculus. The data set is described as follows: Antiinflammatory activity in mouse ear edema model assessed as inhibition of PMA-induced ear edema at 1 mg/ear administered 2 times 30 mins before and 15 mins after PMA challenge measured after 6 hrs of PMA application relative to control. The data set is classed as functional.
Data set [10] has as its system Mus musculus. Kind of data set: Antiinflammatory activity in mouse ear edema model assessed as inhibition of PMA-induced ear edema at 3 mg/ear administered 2 times 30 mins before and 15 mins after PMA challenge measured after 6 hrs of PMA application relative to control. The data set is classed as functional.
In data set [11] the target is Dual specificity calcium/calmodulin-dependent 3',5'-cyclic nucleotide phosphodiesterase 1A (Homo sapiens, UniProt P54750). Kind of data set: Inhibition of human recombinant PDE1A3 expressed in baculovirus-infected insect Sf9 cells by modified two-step method. The gist of the method:
as §1

The test system of data set [12] is L929. The data set is described as follows: Cytotoxicity against mouse L929 cells up to 100 uM. The data set is classed as cell-based.
The target in data set [13] is T1, Phosphodiesterase 4. Kind of data set: Inhibition of human recombinant PDE4 catalytic domain expressed in baculovirus-infected insect Sf9 cells by modified two-step method.
Data set [14] relates to PBMC. Kind of data set: Antiinflammatory activity in human PBMC assessed as inhibition of IL1-beta release by FACSArray analysis. Format: functional, cell-based.
The subject of data set [15] is PBMC. The data set is described as follows: Antiinflammatory activity in human PBMC assessed as inhibition of IL4 release by FACS Array analysis. The data set is classed as functional, cell-based.
Data set [16] concerns the target cGMP-dependent 3',5'-cyclic phosphodiesterase (Homo sapiens) (UniProt O00408). The data set is described as follows: Inhibition of human recombinant PDE2 expressed in baculovirus-infected insect Sf9 cells at 10 uM by modified two-step method.
Data set [17] deals with Phosphodiesterase 6 (Homo sapiens) (UniProt Q13956+P18545+P35913+O43924+P16499+P51160). The data set is described as follows: Inhibition of human recombinant PDE6 expressed in baculovirus-infected insect Sf9 cells at 10 uM by modified two-step method.
Data set [18] deals with Phosphodiesterase 8 (Homo sapiens) (UniProt O95263+O60658). Kind of data set: Inhibition of human recombinant PDE8 expressed in baculovirus-infected insect Sf9 cells at 10 uM by modified two-step method.
Data set [19] concerns the target High affinity cGMP-specific 3',5'-cyclic phosphodiesterase 9A (Homo sapiens) (UniProt O76083). Kind of data set: Inhibition of human recombinant PDE9 expressed in baculovirus-infected insect Sf9 cells at 10 uM by modified two-step method.
Data set [20] addresses cAMP and cAMP-inhibited cGMP 3',5'-cyclic phosphodiesterase 10A (Homo sapiens) (UniProt Q9Y233). The data set is described as follows: Inhibition of human recombinant PDE10 expressed in baculovirus-infected insect Sf9 cells at 10 uM by modified two-step method.
The target in data set [21] is Dual 3',5'-cyclic-AMP and -GMP phosphodiesterase 11A (Homo sapiens) (UniProt Q9HCR9). Kind of data set: Inhibition of human recombinant PDE11 expressed in baculovirus-infected insect Sf9 cells at 10 uM by modified two-step method.
Dual 3',5'-cyclic-AMP and -GMP phosphodiesterase 11A (Homo sapiens), sequence (Q9HCR9 whole entry, looked up): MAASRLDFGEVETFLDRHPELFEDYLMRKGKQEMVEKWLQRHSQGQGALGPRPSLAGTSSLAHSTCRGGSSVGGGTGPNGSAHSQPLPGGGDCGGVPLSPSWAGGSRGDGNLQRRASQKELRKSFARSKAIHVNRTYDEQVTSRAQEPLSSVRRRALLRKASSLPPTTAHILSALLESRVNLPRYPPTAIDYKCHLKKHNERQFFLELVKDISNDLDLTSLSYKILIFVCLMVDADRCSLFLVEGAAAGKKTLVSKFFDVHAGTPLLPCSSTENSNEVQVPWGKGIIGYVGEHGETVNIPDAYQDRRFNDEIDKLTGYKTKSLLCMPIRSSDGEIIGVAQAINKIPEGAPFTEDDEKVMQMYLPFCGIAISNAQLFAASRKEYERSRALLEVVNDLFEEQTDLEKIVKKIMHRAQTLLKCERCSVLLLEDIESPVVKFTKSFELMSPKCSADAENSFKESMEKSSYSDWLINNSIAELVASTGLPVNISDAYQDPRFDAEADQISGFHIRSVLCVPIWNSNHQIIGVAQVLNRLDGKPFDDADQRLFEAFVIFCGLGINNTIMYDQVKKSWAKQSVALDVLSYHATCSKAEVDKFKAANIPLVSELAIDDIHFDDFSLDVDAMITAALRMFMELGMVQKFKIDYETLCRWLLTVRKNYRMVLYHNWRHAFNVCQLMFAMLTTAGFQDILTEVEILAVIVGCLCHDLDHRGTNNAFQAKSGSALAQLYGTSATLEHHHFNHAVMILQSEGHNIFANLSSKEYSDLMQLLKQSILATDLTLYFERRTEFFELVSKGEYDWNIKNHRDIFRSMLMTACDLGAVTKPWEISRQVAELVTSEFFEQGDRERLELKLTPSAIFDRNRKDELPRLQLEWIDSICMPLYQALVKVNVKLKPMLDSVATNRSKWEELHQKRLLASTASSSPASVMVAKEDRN
Data set [22] addresses cGMP-specific 3',5'-cyclic phosphodiesterase (Homo sapiens) (UniProt O76074). Kind of data set: Inhibition of human recombinant PDE5 expressed in baculovirus-infected insect Sf9 cells at 10 uM by modified two-step method.

Calls of active or inactive are those of the source. The rule behind the calls is not given here. A value given as a limit tells only on which side of the number the result lay.

Dual specificity calcium/calmodulin-dependent 3',5'-cyclic nucleotide phosphodiesterase 1A, sequence (P54750 whole entry): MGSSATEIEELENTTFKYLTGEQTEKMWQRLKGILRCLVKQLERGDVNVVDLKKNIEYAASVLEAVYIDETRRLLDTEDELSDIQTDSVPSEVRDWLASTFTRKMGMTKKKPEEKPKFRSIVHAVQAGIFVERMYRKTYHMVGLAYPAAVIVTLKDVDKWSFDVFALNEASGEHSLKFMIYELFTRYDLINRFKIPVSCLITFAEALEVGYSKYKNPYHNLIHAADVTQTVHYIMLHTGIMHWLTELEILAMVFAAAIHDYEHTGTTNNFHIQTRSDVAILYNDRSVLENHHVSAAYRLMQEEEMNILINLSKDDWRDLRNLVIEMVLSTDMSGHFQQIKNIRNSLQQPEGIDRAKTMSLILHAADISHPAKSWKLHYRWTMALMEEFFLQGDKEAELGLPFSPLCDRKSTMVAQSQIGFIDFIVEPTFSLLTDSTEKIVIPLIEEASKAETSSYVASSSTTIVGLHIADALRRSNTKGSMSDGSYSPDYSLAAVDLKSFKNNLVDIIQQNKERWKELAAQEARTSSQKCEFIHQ
cAMP and cAMP-inhibited cGMP 3',5'-cyclic phosphodiesterase 10A (Homo sapiens), sequence (Q9Y233 whole entry): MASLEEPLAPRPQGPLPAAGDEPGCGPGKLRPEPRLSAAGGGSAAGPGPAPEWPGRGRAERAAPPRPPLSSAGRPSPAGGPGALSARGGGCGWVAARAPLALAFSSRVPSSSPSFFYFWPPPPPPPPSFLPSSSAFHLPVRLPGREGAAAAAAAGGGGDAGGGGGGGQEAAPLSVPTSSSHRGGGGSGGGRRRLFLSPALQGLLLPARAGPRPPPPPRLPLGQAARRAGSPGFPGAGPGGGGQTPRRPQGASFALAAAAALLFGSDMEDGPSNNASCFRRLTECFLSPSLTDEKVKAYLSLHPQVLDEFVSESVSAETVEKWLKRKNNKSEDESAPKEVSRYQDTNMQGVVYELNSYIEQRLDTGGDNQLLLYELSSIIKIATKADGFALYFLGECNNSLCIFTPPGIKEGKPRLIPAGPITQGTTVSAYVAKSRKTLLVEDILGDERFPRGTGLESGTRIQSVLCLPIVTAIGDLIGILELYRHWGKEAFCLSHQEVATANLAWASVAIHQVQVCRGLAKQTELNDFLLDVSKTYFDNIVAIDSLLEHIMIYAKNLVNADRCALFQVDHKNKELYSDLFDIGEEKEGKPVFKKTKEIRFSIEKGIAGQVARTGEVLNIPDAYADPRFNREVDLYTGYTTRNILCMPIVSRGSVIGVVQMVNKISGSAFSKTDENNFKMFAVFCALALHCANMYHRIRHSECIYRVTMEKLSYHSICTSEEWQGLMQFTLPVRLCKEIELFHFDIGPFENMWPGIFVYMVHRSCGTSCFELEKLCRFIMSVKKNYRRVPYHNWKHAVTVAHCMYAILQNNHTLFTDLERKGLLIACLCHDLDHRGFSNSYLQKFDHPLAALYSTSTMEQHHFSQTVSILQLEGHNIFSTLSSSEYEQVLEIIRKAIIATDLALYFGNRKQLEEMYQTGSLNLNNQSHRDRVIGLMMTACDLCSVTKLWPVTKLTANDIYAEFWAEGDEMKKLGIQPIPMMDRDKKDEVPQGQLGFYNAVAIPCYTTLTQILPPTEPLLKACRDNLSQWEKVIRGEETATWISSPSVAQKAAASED
cGMP-dependent 3',5'-cyclic phosphodiesterase (Homo sapiens), sequence (O00408 whole entry): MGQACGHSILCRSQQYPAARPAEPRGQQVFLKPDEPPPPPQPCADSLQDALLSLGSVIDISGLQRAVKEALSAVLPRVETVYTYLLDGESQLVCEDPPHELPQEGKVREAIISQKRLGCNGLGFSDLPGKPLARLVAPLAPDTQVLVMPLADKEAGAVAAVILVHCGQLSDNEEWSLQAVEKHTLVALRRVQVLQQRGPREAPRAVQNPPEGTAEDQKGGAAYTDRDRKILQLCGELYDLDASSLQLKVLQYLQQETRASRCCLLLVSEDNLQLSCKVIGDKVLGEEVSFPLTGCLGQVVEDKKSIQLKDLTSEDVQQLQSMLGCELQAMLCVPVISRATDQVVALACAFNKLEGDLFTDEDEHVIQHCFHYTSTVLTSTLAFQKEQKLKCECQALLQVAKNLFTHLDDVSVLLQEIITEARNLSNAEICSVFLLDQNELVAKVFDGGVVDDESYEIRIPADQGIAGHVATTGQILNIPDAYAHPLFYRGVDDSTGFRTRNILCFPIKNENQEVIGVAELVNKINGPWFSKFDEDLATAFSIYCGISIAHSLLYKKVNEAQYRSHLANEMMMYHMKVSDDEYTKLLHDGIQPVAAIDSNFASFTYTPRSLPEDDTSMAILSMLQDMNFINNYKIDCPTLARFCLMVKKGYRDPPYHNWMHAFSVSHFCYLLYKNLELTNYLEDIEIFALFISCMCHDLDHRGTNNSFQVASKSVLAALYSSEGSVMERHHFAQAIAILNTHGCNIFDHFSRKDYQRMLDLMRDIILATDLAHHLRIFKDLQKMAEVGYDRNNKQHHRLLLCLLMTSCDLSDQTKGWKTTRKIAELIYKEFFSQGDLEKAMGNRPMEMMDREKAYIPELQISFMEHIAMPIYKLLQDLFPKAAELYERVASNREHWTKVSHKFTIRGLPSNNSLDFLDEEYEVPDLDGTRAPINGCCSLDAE
High affinity cGMP-specific 3',5'-cyclic phosphodiesterase 9A (Homo sapiens), sequence (O76083 whole entry): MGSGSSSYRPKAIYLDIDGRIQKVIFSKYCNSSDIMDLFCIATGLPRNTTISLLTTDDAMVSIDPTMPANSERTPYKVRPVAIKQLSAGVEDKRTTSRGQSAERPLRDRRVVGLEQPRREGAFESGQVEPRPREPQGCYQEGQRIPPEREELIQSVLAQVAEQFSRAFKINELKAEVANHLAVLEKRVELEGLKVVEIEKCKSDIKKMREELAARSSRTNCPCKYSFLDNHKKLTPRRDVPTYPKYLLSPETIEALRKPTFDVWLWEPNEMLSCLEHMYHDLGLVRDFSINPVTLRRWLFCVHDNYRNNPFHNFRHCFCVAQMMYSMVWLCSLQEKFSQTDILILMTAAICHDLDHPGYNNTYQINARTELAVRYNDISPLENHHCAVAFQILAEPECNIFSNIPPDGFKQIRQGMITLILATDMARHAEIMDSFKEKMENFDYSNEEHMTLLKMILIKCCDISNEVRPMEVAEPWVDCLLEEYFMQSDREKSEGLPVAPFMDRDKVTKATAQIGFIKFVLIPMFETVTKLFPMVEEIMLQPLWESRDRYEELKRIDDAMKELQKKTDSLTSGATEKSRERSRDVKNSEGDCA

`OB1OCc2cc(Oc3ccc(Cl)cc3)ccc21`: the IC50 in data set [1] came out at 1.3 µM.

Consider `O=C1CCc2cc(OCCCCc3nnnn3C3CCCCC3)ccc2N1` [CILOSTAZOL], for which the IC50 in data set [2] stood at 0.84 µM.

With `OB1OCc2cc(Oc3ccc(F)cc3)ccc21`, the concentration for half-maximal inhibition (IC50) in data set [1] amounted to 7.7 µM.

For the compound `Cc1ccc([N+](=O)[O-])cc1S(=O)(=O)N(C)C`, the 50% inhibitory concentration (IC50) in data set [3] was found to be 2200 nM.

Regarding `CCN(CC)C(=O)c1ccc(Oc2ccc3c(c2)COB3O)cc1`, in data set [1], the IC50 was 1.5 µM.

For the compound `COc1ccc(C2CNC(=O)C2)cc1OC1CCCC1` (stereo not drawn) [ROLIPRAM], the IC50 in [4] was 160 nM; in [5] it was 230 nM; in [6], 230 nM; in [7] it was 500 nM; in data set [8] it was 0.88 µM. The “inhibition (INH)” value in [9] worked out at 6%; in [10], 53%.

On to `OB1OCc2cc(Oc3ccc(C(F)(F)F)cc3)ccc21`, for which the IC50 in data set [1] was 0.45 µM.

Turning to `OB1OCc2cc(Oc3ccccc3)ccc21`, in [1], the IC50 came to 6.8 µM.

Turning to `N#Cc1ccc(Oc2cccc3c2B(O)OC3)cc1`, the IC50 in data set [1] is above 30 µM.

For `Cc1ccc(Oc2ccc3c(c2)COB3O)cc1`, in data set [1], the 50% inhibitory concentration (IC50) came out at 2 µM.

For the compound `N#Cc1ccc(Oc2ccc3c(c2)COB3O)cc1` [CRISABOROLE], the IC50 in data set [2] amounted to 6.4 µM; in data set [11], 6.1 µM; in data set [1] it was 0.49 µM; in data set [4], 540 nM; in data set [5], 610 nM; in data set [6] it was 830 nM. Moreover, the IC50 in [7] is 2400 nM; in data set [8], 5.3 µM; in data set [13] it was 0.11 µM. In [12], the Activity entry was “Non-toxic”. Moreover, the “inhibition (INH)” value in [9] is on record as 78%. Further, the inhibition entry in [14], in [15], in data set [16], in data set [17], in data set [18] and in [19] was “inactive” in each case. In addition, the inhibition result in data set [20], in data set [21] and in data set [22] was “inactive” in each case.

As for `N#Cc1ccccc1Oc1ccc2c(c1)COB2O`, the IC50 in [1] amounted to 3.7 µM.

Regarding `N#Cc1ccc(Oc2cccc3c2COB3O)cc1`, the IC50 in data set [1] is 6 µM.

In the case of `O=C(c1ccc(Oc2ccc3c(c2)COB3O)cc1)N1CCOCC1`, in [1], the IC50 came out at 0.57 µM.

As to `C[C@@H]1C[C@H]2[C@@H]3CCC4=CC(=O)C=C[C@]4(C)[C@@]3(F)[C@@H](O)C[C@]2(C)[C@@]1(O)C(=O)CO` [DEXAMETHASONE], the “inhibition (INH)” value in [9] was 72%.

`N#Cc1ccc(Oc2ccc3c(c2)B(O)OC3)cc1`: the 50% inhibitory concentration (IC50) in data set [1] is above 30 µM; in data set [4] it was above 10000 nM; in data set [5], above 10000 nM; in [6], above 10000 nM; in [7] it was above 10000 nM; in data set [8] it was above 10 µM. Also, the Activity result in data set [12] is reported as “Non-toxic”. In addition, the inhibition entry in [14] and in [15] was “inactive” throughout.

With `CN1CCN(S(=O)(=O)c2ccc(Oc3ccc4c(c3)COB4O)cc2)CC1`, the 50% inhibitory concentration (IC50) in [1] was above 30 µM.

As for `N#Cc1cccc(Oc2ccc3c(c2)COB3O)c1`, the IC50 in data set [1] came out at 4.4 µM.

On to `COCc1nc2c([nH]1)c(=O)n(C)c(=O)n2CC(C)C`, for which, in data set [11], the half-inhibitory concentration (IC50) worked out at 10 µM.

For `O=C(O)c1ccc(Oc2ccc3c(c2)COB3O)cc1`, the IC50 is 6.4 µM in data set [1]; above 10000 nM in [4]; above 10000 nM in data set [5]; above 10000 nM in data set [6]; above 10000 nM in data set [7]; above 10 µM in data set [8]. Also, in data set [12], the Activity entry was “Non-toxic”. In addition, the inhibition entry in [14] and in data set [15] was “inactive” each time.

In the case of `COc1ccc(Oc2ccc3c(c2)COB3O)cc1`, in [1], the IC50 was 2.7 µM.

On to `CCN(CC)S(=O)(=O)c1ccc(Oc2ccc3c(c2)COB3O)cc1`, for which the IC50 in data set [1] worked out at 3.4 µM.

The record behind these values is ChEMBL document CHEMBL1153998, “Discovery and structure-activity study of a novel benzoxaborole anti-inflammatory agent (AN2728) for the potential topical treatment of psoriasis and atopic dermatitis” (Bioorg Med Chem Lett, 2009).
